# From ChEMBL document CHEMBL1133641, “A new class of potential chloroquine-resistance reversal agents for Plasmodia: syntheses and biological evaluation of 1-(3'-diethylaminopropyl)-3-(substituted phenylmethylene)pyrrolidines” (2000)
# Activity calls are given as the source filed them. The rule behind the calls is not given here.
# Tests used:
# [1] = system: Plasmodium yoelii nigeriensis; test: Inhibition of heme oxygenase in Plasmodium yoelii nigeriensis isolated from infected mice (Mus musculus) (oral); NI denotes no inhibition; format: functional, organism-based
# Method in brief: (§1)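 Swiss albino mice carried P. yoelii nigeriensis tolerant to CQ up to 120 mg/kg. They received compound orally at 15 mg/kg body wt for 5 days. Parasites were then isolated from blood by density gradient centrifugation and saponin lysis, and enzyme inhibition was measured as percent inhibition.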
# [2] = target: T1, Glutathione S-transferase (Plasmodium yoelii yoelii) (UniProt Q7REH6); test: Inhibition of Glutathione S-transferase in Plasmodium yoelii nigeriensis isolated from infected mice (Mus musculus) (oral); NI denotes nil inhibition; method in brief: as §1
# T1 sequence (whole entry): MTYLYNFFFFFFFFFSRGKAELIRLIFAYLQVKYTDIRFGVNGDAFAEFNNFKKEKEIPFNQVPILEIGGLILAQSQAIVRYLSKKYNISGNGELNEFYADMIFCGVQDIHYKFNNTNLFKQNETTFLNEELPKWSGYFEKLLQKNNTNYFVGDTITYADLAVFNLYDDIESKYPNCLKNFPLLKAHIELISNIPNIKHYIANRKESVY
# [3] = system: Plasmodium yoelii nigeriensis; test: In Vitro inhibition of Heme Oxygenase in Cell-free parasite Plasmodium yoelii at concentration 10 uM; format: functional
# Method in brief: (§2)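 Heme oxygenase activity was measured as bilirubin formation in a post-mitochondrial fraction. The parasite enzyme came from cell-free P. yoelii, isolated from infected blood by density gradient centrifugation and saponin lysis. The host enzyme came from infected liver. Compounds were tested at 10–100 µM and preincubated for 10 min before the reaction was started.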
# [4] = (§3) In Vitro evaluation on percentage inhibition in Heme Oxygenase at concentration 100 (uM) of infected host; method in brief: as §2
# [5] = system: Plasmodium yoelii nigeriensis; test: In Vitro inhibition of Heme Oxygenase in Cell-free parasite Plasmodium yoelii at concentration 100 uM; format: functional; method in brief: as §2
# [6] = system: Plasmodium yoelii nigeriensis; test: In Vitro inhibition of Heme Oxygenase in Cell-free parasite Plasmodium yoelii at concentration 50 uM; format: functional; method in brief: as §2
# [7] = In Vitro evaluation on percentage inhibition in Heme Oxygenase at concentration 50(uM) of infected host; method in brief: as §2
# [8] = In Vitro evaluation on percentage inhibition in Heme Oxygenase at concentration 10 (uM)of infected host; method in brief: as §2
# [9] = target: T1, Glutathione S-transferase (Plasmodium yoelii yoelii); test: Inhibition of Glutathione S-transferase in Plasmodium yoelii nigeriensis isolated from infected mice (Mus musculus) (oral); settings: concentration not given here; method in brief: as §1
# [10] = system: Plasmodium yoelii nigeriensis; test: In Vitro inhibition of Heme Oxygenase in Cell-free parasite Plasmodium yoelii at concentration 100 uM;NI denotes nil inhibition; format: functional; method in brief: as §2
# [11] = system: Plasmodium yoelii nigeriensis; test: In Vitro inhibition of Heme Oxygenase in Cell-free parasite Plasmodium yoelii at concentration 10 uM;NI denotes nil inhibition; format: functional; method in brief: as §2
# [12] = system: Plasmodium yoelii nigeriensis; test: Inhibition of heme oxygenase in Plasmodium yoelii nigeriensis isolated from infected mice (Mus musculus) (oral); NI denotes nil inhibition; format: functional, organism-based; method in brief: as §1
# [13] = system: Plasmodium yoelii nigeriensis; test: In Vitro inhibition of Heme Oxygenase in Cell-free parasite Plasmodium yoelii at concentration 50 uM; NI denotes nil inhibition; format: functional; method in brief: as §2
# [14] = system: Plasmodium yoelii nigeriensis; test: In Vitro evaluation on percentage inhibition in Heme Oxygenase at concentration 100 (uM) of Cell-free parasite Plasmodium yoelii; format: functional; method in brief: as §2
# [15] = system: Plasmodium yoelii nigeriensis; test: In Vitro evaluation on percentage inhibition in Heme Oxygenase at concentration 100(uM) of Cell-free parasite Plasmodium yoelii; format: functional; method in brief: as §2
# Mus musculus [16] = species: Mus musculus; test: as §3
# Method in brief: (§4)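 Heme oxygenase from liver of P. yoelii-infected host, post-mitochondrial fraction, run as the host-enzyme counterpart to the cell-free parasite assay. Test compounds at 10-100 µM were preincubated in the assay system for 10 min before starting the reaction. Activity was followed by bilirubin formation and reported as percent inhibition.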
# Mus musculus [17] = species: Mus musculus; test: In Vitro evaluation on percentage inhibition in Heme Oxygenase at concentration 50 (uM) of infected host; method in brief: as §4
SMILES,inhibition [4] [%],inhibition [7] [%],inhibition [3] [%],inhibition [5] [%],inhibition [6] [%],also measured
CCN(CC)CCCN1CC/C(=C\c2ccc3c(c2)OCO3)C1,–,–,100,100,100,inhibition [9]: 10%; NI [10]: No inhibition; NI [11]: No inhibition; NI [12]: No inhibition; NI [13]: No inhibition
CN(C)CCCN1c2ccccc2Sc2ccc(Cl)cc21,–,–,–,–,85,inhibition [14]: 100%
COc1ccc(CCN(C)CCCC(C#N)(c2ccc(OC)c(OC)c2)C(C)C)cc1OC (stereo unspecified),–,–,–,100,100,inhibition (Mus musculus [16]): 19%; inhibition (Mus musculus [17]): 15%

# Further lines, with some results ahead:
inhibition [4] [%],inhibition [7] [%],SMILES,inhibition [3] [%],inhibition [5] [%],inhibition [6] [%],also measured
65,65,CCN(CC)CCCN1CC/C(=C\c2ccccc2)C1,52,82,64,NI [1]: inactive; NI [2]: No inhibition; inhibition [8]: 10%
84,41,COc1ccc([C@@H]2Sc3ccccc3N(CCN(C)C)C(=O)[C@@H]2OC(C)=O)cc1,–,–,12.5,inhibition [15]: 29%
